In ChEMBL document CHEMBL4038284, “Synthesis of novel quinoline-based 4,5-dihydro-1H-pyrazoles as potential anticancer, antifungal, antibacterial and antiprotozoal agents” (Eur J Med Chem, 2017):
Activity calls are given as the source filed them. The rule behind the calls is not given here.

How the values were obtained:
OVCAR-4 = experiment: Growth inhibition of human OVCAR4 cells incubated for 48 hrs by sulforhodamine B assay; assay type: functional; conditions: OVCAR-4, 48 h
Summary of the method: (§1)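 Five-dose NCI SRB assay at 100, 10, 1.0, 0.1 and 0.01 μM for 48 h at 37 °C, 5% CO2. Medium was RPMI-1640 with 5% FBS and 2 mM glutamine. Time-zero plates were TCA-fixed at compound addition, A515 read after SRB staining. GI50 was solved from [(Ti−Tz)/(C−Tz)]×100 = 50. Values beyond the tested range are given as > or <.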

HCC 2998 = experiment: Growth inhibition of human HCC2998 cells incubated for 48 hrs by sulforhodamine B assay; assay type: functional; conditions: HCC 2998, 48 h
Summary of the method: (§2)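 NCI 60-line screen. Cells in RPMI-1640 with 5% FBS and 2 mM L-glutamine, preincubated 24 h, then time-zero plates TCA-fixed. Compounds from DMSO stocks given at five final concentrations (100, 10, 1.0, 0.1, 0.01 µM) for 48 h at 37 °C, 5% CO2. Cells fixed with 10% TCA, SRB-stained, read at 515 nm. GI50 is the concentration giving 50% lower net protein increase versus control.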

OVCAR-8 = experiment: Growth inhibition of human OVCAR8 cells incubated for 48 hrs by sulforhodamine B assay; assay type: functional; conditions: OVCAR-8, 48 h; summary of the method: as §1
SNB-75 = experiment: Growth inhibition of human SNB75 cells incubated for 48 hrs by sulforhodamine B assay; assay type: functional; conditions: SNB-75, 48 h; summary of the method: as §2
A549 = experiment: Growth inhibition of human A549/ATCC cells at 10 uM incubated for 48 hrs by sulforhodamine B assay; assay type: functional, cell-based
Summary of the method: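 NCI 60-cell-line screen at a single 10 µM dose. Cells in RPMI-1640 with 5% FBS and 2 mM L-glutamine, pre-incubated 24 h, then treated for 48 h at 37 °C. TCA fixation, sulforhodamine B staining, absorbance at 515 nm. Percentage growth calculated against time-zero and untreated controls.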

ACHN = experiment: Growth inhibition of human ACHN cells incubated for 48 hrs by sulforhodamine B assay; assay type: functional; summary of the method: as §2
MDA-MB-435 = experiment: Growth inhibition of human MDA-MB-435 cells incubated for 48 hrs by sulforhodamine B assay; assay type: functional; conditions: MDA-MB-435, 48 h; summary of the method: as §1
BT-549 = experiment: Growth inhibition of human BT549 cells incubated for 48 hrs by sulforhodamine B assay; assay type: functional; conditions: BT-549, 48 h
Summary of the method: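 NCI five-dose SRB assay (100, 10, 1.0, 0.1, 0.01 µM) with 48 h exposure in RPMI-1640 with 5% FBS and 2 mM L-glutamine. Cells fixed with TCA and stained with SRB, read at 515 nm. GI50 is the concentration where [(Ti−Tz)/(C−Tz)]×100 = 50.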

NCI-H322M [1] = experiment: Growth inhibition of human NCI-H322M cells incubated for 48 hrs by sulforhodamine B assay; assay type: functional; summary of the method: as §1
SF-295 = experiment: Growth inhibition of human SF295 cells incubated for 48 hrs by sulforhodamine B assay; assay type: functional; conditions: SF-295, 48 h; summary of the method: as §1
NCI-H322M [2] = experiment: Growth inhibition of human NCI-H322M cells at 10 uM incubated for 48 hrs by sulforhodamine B assay; assay type: functional, cell-based
Summary of the method: (§3)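 NCI 60-line panel, single 10 μM dose. Cells were grown in RPMI-1640 with 5% FBS and 2 mM L-glutamine and pre-incubated 24 h before compound addition (DMSO stock). Exposure was 48 h at 37 °C, 5% CO2. Cells were fixed with cold TCA (10% final), stained with 0.4% SRB, bound dye dissolved in 10 mM Tris base, A515 read. Growth was taken relative to time-zero and untreated control plates.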

HL-60(TB) = experiment: Growth inhibition of human HL-60(TB) cells incubated for 48 hrs by sulforhodamine B assay; assay type: functional; conditions: HL-60, 48 h; summary of the method: as §2
SK-MEL-28 = experiment: Growth inhibition of human SK-MEL-28 cells incubated for 48 hrs by sulforhodamine B assay; assay type: functional; conditions: SK-MEL-28, 48 h
Summary of the method: (§4)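 NCI-60 panel cells grown in RPMI-1640 with 5% FBS and 2 mM L-glutamine, preincubated 24 h at 37 °C/5% CO2. Time-zero plates were TCA-fixed at compound addition. DMSO stocks were diluted in medium and tested at five final concentrations (100, 10, 1.0, 0.1, 0.01 µM) for 48 h. Cells were TCA-fixed, stained with SRB and read at 515 nm. GI50 = 50% lower net protein increase versus control.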

IGROV-1 = experiment: Growth inhibition of human IGROV1 cells incubated for 48 hrs by sulforhodamine B assay; assay type: functional; conditions: IGROV-1, 48 h; summary of the method: as §2
UACC-257 = experiment: Growth inhibition of human UACC257 cells incubated for 48 hrs by sulforhodamine B assay; assay type: functional; conditions: UACC-257, 48 h; summary of the method: as §4
OVCAR-3 = experiment: Growth inhibition of human OVCAR3 cells incubated for 48 hrs by sulforhodamine B assay; assay type: functional; conditions: OVCAR-3, 48 h; summary of the method: as §1
NCI/ADR-RES = experiment: Growth inhibition of human NCI/ADR-RES cells incubated for 48 hrs by sulforhodamine B assay; assay type: functional; summary of the method: as §2
HOP-92 = experiment: Growth inhibition of human HOP92 cells incubated for 48 hrs by sulforhodamine B assay; assay type: functional; conditions: HOP-92, 48 h; summary of the method: as §1
MDA-MB-231 [3] = experiment: Growth inhibition of human MDA-MB-231 cells at 10 uM incubated for 48 hrs by sulforhodamine B assay; assay type: functional, cell-based; summary of the method: as §3
A498 = experiment: Growth inhibition of human A498 cells incubated for 48 hrs by sulforhodamine B assay; assay type: functional; conditions: A498, 48 h; summary of the method: as §2
HT-29 = experiment: Growth inhibition of human HT-29 cells incubated for 48 hrs by sulforhodamine B assay; assay type: functional; conditions: HT-29, 48 h; summary of the method: as §1
NCI-H23 = experiment: Growth inhibition of human NCI-H23 cells incubated for 48 hrs by sulforhodamine B assay; assay type: functional; conditions: NCI-H23, 48 h; summary of the method: as §1
Hs-578T = experiment: Growth inhibition of human Hs578T cells incubated for 48 hrs by sulforhodamine B assay; assay type: functional; summary of the method: as §1
RPMI-8226 = experiment: Growth inhibition of human RPMI8226 cells incubated for 48 hrs by sulforhodamine B assay; assay type: functional; conditions: RPMI-8226, 48 h; summary of the method: as §2
MDA-MB-468 = experiment: Growth inhibition of human MDA-MB-468 cells incubated for 48 hrs by sulforhodamine B assay; assay type: functional; conditions: MDA-MB-468, 48 h; summary of the method: as §1
SNB-19 = experiment: Growth inhibition of human SNB19 cells incubated for 48 hrs by sulforhodamine B assay; assay type: functional; conditions: SNB-19, 48 h; summary of the method: as §4
MDA-MB-231 [4] = experiment: Growth inhibition of human MDA-MB-231 cells incubated for 48 hrs by sulforhodamine B assay; assay type: functional; conditions: MDA-MB-231, 48 h; summary of the method: as §1
[5] = read-out: LC50 (the source's name)

Work on COc1cc(C(=O)/C=C/c2cccc(Nc3ccnc4cc(Cl)ccc34)c2)cc(OC)c1OC yielded a GI50 (OVCAR-4) of 1.26 µM, a CC50 (OVCAR-4; [5]) of 5.26 µM and a GI50 (HCC 2998) of 1.72 µM. The CC50 (HCC 2998; [5]) was 5.99 µM, the GI50 (OVCAR-8) was 0.52 µM and the LC50 (concentration causing 50% net cell kill) (OVCAR-8) was 7.07 µM. For the same molecule, the GI50 (SNB-75) was 1.31 µM, the CC50 (SNB-75; [5]) was greater than 100 µM and the “growth inhibition (GI)” value (A549) was “Active”. For the same molecule, the GI50 (ACHN) was 1.24 µM, the CC50 (ACHN; [5]) was 4.99 µM and the GI50 (MDA-MB-435) was 0.47 µM. The GI50 (BT-549) was 1.23 µM, the CC50 (BT-549; [5]) was 6.59 µM and the GI50 (NCI-H322M [1]) was 1.52 µM. It also gave a CC50 (NCI-H322M [1]; [5]) of 7.08 µM, a GI50 (SF-295) of 1.42 µM and a CC50 (SF-295; [5]) of 6.47 µM. For the same molecule, the “growth inhibition (GI)” value (NCI-H322M [2]) was “Active”, the GI50 (HL-60(TB)) was 1.82 µM and the CC50 (HL-60(TB); [5]) was greater than 100 µM. The GI50 (SK-MEL-28) was 1.51 µM, the CC50 (SK-MEL-28; [5]) was 5.98 µM and the GI50 (IGROV-1) was 1.32 µM. For the same molecule, the CC50 (IGROV-1; [5]) was greater than 100 µM, the GI50 (UACC-257) was 1.43 µM and the CC50 (UACC-257; [5]) was 6.53 µM. It also gave a GI50 (OVCAR-3) of 0.39 µM, a CC50 (OVCAR-3; [5]) of 3.85 µM and a GI50 (NCI/ADR-RES) of 0.41 µM. The CC50 (NCI/ADR-RES; [5]) was greater than 100 µM, the GI50 (HOP-92) was 1.47 µM and the LC50 (concentration giving 50% net cell kill) (HOP-92) was greater than 100 µM. The “growth inhibition (GI)” value (MDA-MB-231 [3]) was “Active”, the GI50 (A498) was 1.54 µM and the CC50 (A498; [5]) was greater than 100 µM. The GI50 (HT-29) was 0.32 µM, the LC50 (HT-29) was 5.51 µM and the GI50 (NCI-H23) was 1.67 µM. For the same molecule, the CC50 (NCI-H23; [5]) was 8.1 µM, the GI50 (Hs-578T) was 2.49 µM and the CC50 (Hs-578T; [5]) was greater than 100 µM. It also gave a GI50 (RPMI-8226) of 0.31 µM, a CC50 (RPMI-8226; [5]) greater than 100 µM and a GI50 (MDA-MB-468) of 1.13 µM. For the same molecule, the GI50 (SNB-19) was 1.18 µM, the CC50 (SNB-19; [5]) was 5.08 µM and the GI50 (MDA-MB-231 [4]) was 1.81 µM.
